The text below walks through data of ChEMBL document CHEMBL1159094, “New iodinated quinoline-2-carboxamides for SPECT imaging of the translocator protein” (Bioorg Med Chem Lett, 2010).

Series [1] in a line: Lipophilicity, log P by HPLC method. Conditions: octanol/water.
Another series deals with Translocator protein (Rattus norvegicus, UniProt P16257). Put plainly: Displacement of [3H]PK11195 from TSPO in Sprague-Dawley rat brain homogenates by liquid scintillation counting. The class given is tissue-based. A general note: Displacement assays read how much labelled ligand stays bound in the presence of the test substance.
Translocator protein, sequence (P16257 whole entry, looked up): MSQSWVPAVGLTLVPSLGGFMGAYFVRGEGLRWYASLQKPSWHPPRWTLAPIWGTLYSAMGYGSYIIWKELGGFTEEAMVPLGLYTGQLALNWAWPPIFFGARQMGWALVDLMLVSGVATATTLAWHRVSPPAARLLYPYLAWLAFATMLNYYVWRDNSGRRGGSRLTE
Series [2] can be described thus: Chemical stability in 0.01 mM phosphate buffered saline assessed as purity of parent compound after 4 hrs by HPLC analysis. Conditions: read-out: Activity. The format is physicochemical. Summed up: (§1)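 Test compound incubated in phosphate buffered saline at 37 °C. Parent compound decomposition followed over time by HPLC.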
The nature of series [3]: Chemical stability in 0.01 mM phosphate buffered saline assessed as purity of parent compound after 6 hrs by HPLC analysis. The class given is physicochemical. Conditions: read-out: Activity. In outline:
as §1

Series [4] can be described thus: Chemical stability in 0.01 mM phosphate buffered saline assessed as purity of parent compound after 2 hrs by HPLC analysis. The class given is physicochemical. Conditions: read-out: Activity. In outline: as §1
A short description of series [5]: Chemical stability in 0.01 mM phosphate buffered saline assessed as purity of parent compound after 24 hrs by HPLC analysis. The format is physicochemical. Conditions: read-out: Activity. Summed up:
as §1

Series [6] is described as follows: Chemical stability in 0.01 mM phosphate buffered saline assessed as purity of parent compound after 1 hr by HPLC analysis. The class given is physicochemical. Conditions: read-out: Activity. Summed up: as §1

`CN(Cc1cccc(I)c1)C(=O)c1cc(-c2ccc(F)cc2)c2ccccc2n1` registered a logP in series [1] of 5.16. Further, the Ki on Translocator protein was above 1000 nM.
For `CN(CCc1ccccc1)C(=O)c1nc2ccccc2c(-c2ccccc2)c1CI`, in that order: 5.41 and 411 nM.
In series [1], `Cc1c(C(=O)N(C)Cc2ccc(I)cc2)nc2ccccc2c1-c1ccccc1` registered a logP of 5.12. The same compound yielded a Ki on Translocator protein above 1000 nM.
In the case of `CCN(CC)C(=O)c1nc2ccccc2c(-c2ccccc2)c1CI`, in series [2], the remaining at 4 h stood at 94%. In series [3], the remaining at 6 h was 94%. The remaining at 2 h in series [4] stood at 96%. In addition, the remaining at 24 h in series [5] worked out at 79%. In series [6], the remaining at 1 h came to 96%.
For `CCC(C)N(C)C(=O)c1cc2ccccc2c(-c2ccccc2Cl)n1` (configuration not stated) [PK-11195], the logP in series [1] was 3.85.

As a reminder, the logP is a log measure of how a compound divides between an organic and an aqueous phase. What is called Ki is a dissociation constant, usually derived from enzyme kinetics or from competition with a known ligand.
